Compounds with a hit are over-represented: about 3.8% of the library has one in this group of screens.
OX1R antag-1 = human HCRTR1 antagonism; CHO/OX1R cells, Fluo-8 calcium fluorescence, orexin A; inhibition, % at 5 µM; 0.43% of 330,000 active;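 active = inhibition above its plate's threshold, mean inhibition of all tested compounds on the plate plus 3 SD, cut at about 37% in these data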
Target sequence (O43613 whole entry, looked up): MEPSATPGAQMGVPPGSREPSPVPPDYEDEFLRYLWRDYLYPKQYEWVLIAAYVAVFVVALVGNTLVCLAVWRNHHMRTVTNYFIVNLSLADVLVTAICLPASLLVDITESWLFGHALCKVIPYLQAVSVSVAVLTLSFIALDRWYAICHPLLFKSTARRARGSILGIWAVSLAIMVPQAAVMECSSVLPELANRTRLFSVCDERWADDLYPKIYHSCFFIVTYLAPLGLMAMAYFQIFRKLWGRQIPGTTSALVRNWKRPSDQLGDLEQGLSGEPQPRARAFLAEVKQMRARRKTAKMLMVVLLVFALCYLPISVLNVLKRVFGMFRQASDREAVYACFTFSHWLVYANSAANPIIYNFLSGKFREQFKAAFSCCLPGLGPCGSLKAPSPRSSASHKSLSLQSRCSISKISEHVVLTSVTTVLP
CHO parental Ca = signal in parental CHO cells, OX1R antagonist counter-screen; inhibition, % at 5.6 µM; AID 463079; 0.63% of 330,000 active; parental CHO-K1, ATP-induced calcium, Fluo-8 fluorescence;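 active = inhibition above that plate's mean sample inhibition plus 3 SD, cut at about 26% in these data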
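material = parental CHO cells | also added = ATP as calcium-mobilizing challenge | dosing = single point at 5.6 µM | detection = intracellular calcium via Fluo-8 no-wash fluorescent dye | read-out = % inhibition | benchmarks = low control ATP plus DMSO, high control DMSO only | repeats = one well per compound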
GPR7 antagonist = antagonists of human GPR7 (neuropeptides B/W receptor 1); P48145; inhibition, % at 4.4 µM; GPR7-expressing cells, fluorescence antagonist assay; 1.1% of 290,000 active; in the data active = inhibition above about 16%, passing the limit was not always enough;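 note: cells stimulated with the agonist NPW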
OX1R antag-2 = OX1R (human) antagonism. O43613. OX1R-expressing cells, FRET antagonist read-out. inhibition, % at 6.6 µM. 1.8% of 330,000 active; in the data active = inhibition mostly above about 38%, no sharp cut-off; inactive = mostly below about 40%
MPTP block = blocks calcium-induced mitochondrial swelling | isolated mouse mitochondria, Ca2+ swelling absorbance, 30 min | 1.4% of 360,000 active | inhibition, % at 10 µM;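 active = inhibition of 50% or more, scaled per plate between neutral and stimulator controls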
A number is an active result; . = inactive; / = not tested or not shown.

SMILES	OX1R antag-1	CHO parental Ca	GPR7 antagonist	OX1R antag-2	MPTP block
CCC(=O)N1CCc2cc(S(=O)(=O)NCCC(=O)N3CC=C(c4ccccc4)CC3)ccc21	.	.	.	55	.
Cn1c(Oc2ccccc2NCc2cc(Br)ccc2O)cc(=O)n(C)c1=O	.	.	.	.	.
OC(c1ccccc1)C(NCCNCc1ccccc1)c1ccccc1 (stereo not given)	/	/	/	/	.
O=C(NCc1ccccc1Cl)C1CCCN(S(=O)(=O)c2cccc3nonc23)C1 (stereo not given)	.	.	.	.	.
Cc1c(C)n(CCN(C)C)c2ccc(C(=O)OCCN(C)C)cc12	.	.	.	.	.
NC(=O)c1cccc(-c2coc3c(C(=O)NC4CCCCC4)cccc23)c1	/	/	/	/	.
O=C(NN1C(=O)/C(=C\c2ccc(O)c([N+](=O)[O-])c2)SC1=S)c1ccccc1Cl	.	.	.	64	.
CCc1ccc2[nH]c3nc(N/N=C/c4ccc(O)cc4O)nnc3c2c1	.	.	.	73.8	.
Cc1nc2sc(C(=O)Nc3ccccc3)c(N)c2c(C)c1[N+](=O)[O-]	.	.	.	.	.
COC(=O)c1ccccc1S(=O)(=O)N(CCCO)Cc1cc2c(C)ccc(C)c2[nH]c1=O	.	.	.	46	.
Cc1nc(C)c(C(=O)OCC(=O)Nc2cccc(C)c2C)s1	.	.	/	.	.
COC(=O)c1ccccc1NC(=O)CCCn1nc([N+](=O)[O-])c(Br)c1C	.	.	.	75	.
COCC(C)NC(C(=O)Nc1ccc(Cl)c([N+](=O)[O-])c1)c1ccccc1 (stereo not given)	.	81	.	.	.
CCOc1cc(/C=C2\SC(=S)N(Nc3ccccc3)C2=O)ccc1O	.	.	.	.	.
O=C(CSc1nnc2ccc(-c3ccncc3)nn12)Nc1ccc(F)cc1	.	.	/	61	.
COc1cc([N+](=O)[O-])ccc1NC(=O)/C=C\C(=O)O	.	.	.	.	.
Cc1ccc(C(C)C)c(OCC(=O)NC(=S)Nc2ccccc2N2CCOCC2)c1	.	.	.	.	.
COc1cccc(C(=O)NCC2(c3ccccc3)CCCC2)c1OC	.	.	.	.	.
O=C(/C=C/c1ccco1)Nc1ccc2nn(-c3ccccc3)nc2c1	.	.	.	77	.
COc1ccc(-c2noc(CSc3nnc(Cc4ccccc4)n3-c3cccc(C)c3)n2)cc1OC	.	.	.	39	.
CCOC(=O)N1CCN(C2=C(NS(=O)(=O)c3ccccc3)C(=O)c3ccccc3C2=O)CC1	.	.	.	68	.
Cc1ccc(NC(=O)NC(=O)COC(=O)c2ccc(O)cc2O)c(C)c1	/	/	/	/	.
CCOc1ccc(NS(=O)(=O)c2ccc(C(=O)N(C)CC(=O)Nc3ccc(OC)cc3)cc2)cc1	.	.	/	.	.
CSCC[C@H](NC(=O)C1=NN(c2c(F)c(F)cc(F)c2F)C(=O)CC1)c1nc2ccccc2[nH]1	.	.	.	.	.
Clc1ccc(CSc2nncn2-c2ccc3c(c2)OCCO3)cc1	.	.	19	.	.
SMILES	OX1R antag-1	CHO parental Ca	GPR7 antagonist	OX1R antag-2	MPTP block
COc1cc(Nc2ccccc2Cl)c([N+](=O)[O-])nc1[N+](=O)[O-]	.	.	.	41.2	.
Cc1ccc2cc(C3C(C#N)=C(N)Oc4c3ccc3cccnc43)c(=O)[nH]c2c1 (stereo not given)	.	.	.	45	.
CCN(CC(=O)Nc1ccc(Br)cc1)C(=O)Cc1cccc(F)c1	.	.	.	49	.
O/N=C(\c1ccc(Cl)cc1)c1cc2ccccc2o1	.	33	.	.	.
CCOC(=O)CN1C(=O)S/C(=C/c2ccc(O)c([N+](=O)[O-])c2)C1=O	.	.	.	56	.
COc1cc(-c2noc(-c3cccs3)n2)cc(OC)c1OC	.	.	.	48	.
O=C(CSc1cccc[n+]1[O-])Nc1cc([N+](=O)[O-])ccc1Cl	.	.	.	43	.
CC(=O)NC1C(=O)N(CCc2ccccc2)c2ccc(Br)cc21 (stereo not given)	/	/	.	/	.
O=C(Nc1ccc(F)cc1)Oc1ccccc1N1CCOCC1	.	.	.	.	.
Cn1nnnc1Sc1ncnc2scc(-c3cc4ccccc4o3)c12	.	.	/	.	.
Cc1ccccc1OCCC(=O)Nc1ccc(Cl)cc1F	.	.	.	.	.
Cn1cc([N+](=O)[O-])cc1-c1nc2ccccc2n1C	.	.	.	.	.
COc1cc(OC)cc(C(=O)N[C@H](C(=O)OCC(=O)Nc2cccc(F)c2)C(C)C)c1	.	.	21	.	.
Cc1ccc(S(=O)(=O)CC(=O)N2CCN(c3ccc([N+](=O)[O-])cc3)CC2)cc1	.	.	/	.	.
O=Cc1cccc2ccc3cccc(C(=O)O)c3c12	.	.	/	.	.
Cc1onc(-c2ccccc2)c1C(=O)NC(=S)NNC(=O)c1ccc(O)cc1O	.	.	.	.	.
CSc1nc(N)nc(SCC(=O)c2ccc(C)cc2)c1C#N	.	.	.	69	.
CCS(=O)(=O)Nc1cccc(-c2ccc3nnc(-c4cccnc4)n3n2)c1	.	.	.	35	.
O=C(O)C1CCCC[C@H]1C(=O)Nc1ncc([N+](=O)[O-])s1 (stereo not given in full)	.	.	/	66	.
CC(=O)c1ccc(NC(=O)CSc2nnc(NC(=O)C3CC3)s2)cc1	.	.	.	.	.
O=C(Nc1cccc(NC(=O)c2sc3ccccc3c2Cl)c1)c1ccco1	.	.	.	76	.
O=[N+]([O-])c1ccc2c(OCc3nnc(-c4ccccc4Br)o3)ncnc2c1	.	.	.	49	.
CCOC(=O)CSc1nc(-c2ccccc2)nc2ccccc12	.	.	.	38	.
Cc1c(NC(=O)/C(C#N)=C/c2ccc(-c3ccccc3Cl)o2)c(=O)n(-c2ccccc2)n1C	.	.	.	75	.
Cc1cccc(NC(=O)CCS(=O)(=O)c2ccc(Cl)cc2)c1	.	.	.	.	.
SMILES	OX1R antag-1	CHO parental Ca	GPR7 antagonist	OX1R antag-2	MPTP block
CCOC(=O)c1c(C)[nH]c(C)c1S(=O)(=O)NCc1ccccc1C	.	.	.	50	.
Cc1ccccc1OCC(O)Cn1c(=N)n(Cc2ccccc2)c2ccccc21 (stereo not given)	.	38.6	34.5	.	.
CS(=O)(=O)c1ccc(C(=O)OCC(=O)NC(=O)C2CCCCC2)cc1[N+](=O)[O-]	.	.	.	49	.
COc1ccc(NC(=O)NC2(C)CCS(=O)(=O)C2)cc1 (stereo not given)	/	/	.	/	.
COc1ccc(CCNC(=O)C2CCN(Cc3nc(-c4ccc(Cl)cc4)oc3C)CC2)cc1OC	/	/	/	/	.
O=C(CSc1nnc2n1CCCN2)c1ccc([N+](=O)[O-])cc1	.	.	.	50.9	.
Cc1ccc(N2C(=O)c3cccc4c(N)ccc(c34)C2=O)c2cccnc12	74	65	19	.	.
Cc1ccccc1OCCOc1cccc(/C=N/NC(=O)Cc2nnc(N)s2)c1	48	53	.	.	.
C(=N\NC1=Nc2cccc3cccc1c23)/c1cccnc1	.	.	.	72	.
